Most compounds without a hit are left out; they make up all but 1.8% or so of the library.
SIAE primary: human SIAE inhibition, primary screen; actives 0.69% (n = 370,000); AID 1053197; inhibition, % at 9.66 µM; SIAE FP-Rh probe binding, fluorescence polarization; Q9HAT2;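 active means inhibition above a cutoff: mean of compounds within the control limits plus 3 SD of those, cut at about 17% in these data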
TCR-CD3 inh: blocks the human TCR-CD3 interaction; actives 0.37% (n = 360,000); AID 651800; TAMRA-labeled TCR probe fluorescence, biochemical; inhibition, % at 9.4 µM;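 further: recombinant mutant TCR 2C K166C tagged with TAMRA read by polarization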
DDE Tn7 FP inh: DD(E)-Tn7 binding inhibition, primary FP screen | P02675 | FP displacement of FITC-Tn7 peptide from fibrin DD(E); 0% = median of compound wells per plate | inhibition, % at 8.3 µM | actives 0.13% (n = 370,000);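 active means inhibition above the mean of compounds falling within the control limits plus 3 SD of them, cut at about 14% in these data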
Target sequence (P02675 whole entry, looked up): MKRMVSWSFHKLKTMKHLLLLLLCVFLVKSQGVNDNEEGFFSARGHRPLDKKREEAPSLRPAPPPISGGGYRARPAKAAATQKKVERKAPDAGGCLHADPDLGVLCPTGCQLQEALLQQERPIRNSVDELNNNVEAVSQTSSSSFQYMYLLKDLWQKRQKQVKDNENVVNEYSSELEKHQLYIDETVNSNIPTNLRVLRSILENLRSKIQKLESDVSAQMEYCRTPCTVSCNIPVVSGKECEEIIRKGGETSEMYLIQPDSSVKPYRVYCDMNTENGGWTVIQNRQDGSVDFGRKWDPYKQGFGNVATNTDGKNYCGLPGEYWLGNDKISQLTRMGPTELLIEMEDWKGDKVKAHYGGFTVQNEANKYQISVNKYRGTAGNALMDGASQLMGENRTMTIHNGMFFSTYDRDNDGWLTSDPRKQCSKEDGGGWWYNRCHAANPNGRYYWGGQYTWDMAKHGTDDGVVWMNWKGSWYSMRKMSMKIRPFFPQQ
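system = human fibrin DD(E) protein | quantity = DD(E) 2 µM final | medium = Tris/NaCl/CaCl2 buffer, pH 7.8 | also added = labelled Tn7 tracer, 0.1 µM | compound dosing = single point at 8.3 µM | timing = compound with protein 10 min, then 3 h after probe, room temperature | signal = FP measurement | benchmarks = Aha-Tn7 high control | repeats = one replicate per compound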
mABHD4 FP: inhibitors of mouse ABHD4. Q8VD66. purified mABHD4, FP-Rh probe fluorescence polarization. inhibition, % at 8.92 µM. actives 0.54% (n = 370,000);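 active means inhibition exceeding the mean over every tested compound plus 3 SD, cut at about 30% in these data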
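Assay system: mABHD4 protein; medium: HEPES pH 7.0, NaCl, Pluronic buffer; dosing: 8.92 µM, single dose; schedule: 45 min + 60 min at 25 °C; signal: FP readout, ex 525 nm / em 598 nm; read-out: normalized percent inhibition of probe labeling; repeats: single replicate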
Tn6 DDE FP: disrupts Tn6 cyclic peptide binding to fibrin D-Dimer-E complex; P02675; Fibrin DD(E) TRITC-Tn6 fluorescence polarization displacement; inhibition, % at 8.3 µM; actives 0.21% (n = 370,000);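 active means inhibition above a per-campaign cutoff: mean of compounds within control limits plus 3 SD, cut at about 15% in these data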
HTRA1 inh: HTRA1 (human) protease inhibition; inhibition, % at 5.96 µM; Q92743; actives 0.5% (n = 340,000); recombinant HTRA1, FP-rhodamine activity-based probe, fluorescence polarization; in the data active means inhibition above about 36%
HTRA1 conf: confirmation of human HTRA1 inhibitors; shares compounds with HTRA1 inh; recombinant HTRA1, FP-rhodamine activity-based probe, fluorescence polarization; inhibition, % at 5.96 µM; actives 66% (n = 1,600); AID 540248;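 active means mean inhibition over three repeats above a set limit taken from the earlier primary screen, cut at about 37% in these data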;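 further: inhibitors block probe binding so polarization drops and inhibition rises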
BSA TAMRA ctr: BSA probe counter-screen for TCR-CD3 inhibitors. TAMRA-labeled BSA probe fluorescence counterscreen. shares compounds with TCR-CD3 inh. AID 652035. actives 10% (n = 1,200). inhibition, % at 9.4 µM; in the data active means inhibition above about 23%
TCR-CD3 conf: confirmation of human TCR-CD3 interaction inhibitors; shares compounds with TCR-CD3 inh; TAMRA-labeled TCR probe fluorescence binding assay; inhibition, % at 9.4 µM; actives 48% (n = 1,200)
Tn6 DDE ctr: DD(E)-Tn6 binding inhibition, counter-screen. shares compounds with Tn6 DDE FP. Fibrin DD(E), TRITC-Tn6 fluorescence polarization displacement; 0% = median of compound wells, not DMSO. inhibition, % at 8.3 µM. actives 2% (n = 680). AID 720621;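 active means inhibition above the mean of test compounds lying between the control limits plus 3 SD of those, cut at about 14% in these data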
DDE Tn6 confirm: DD(E)-Tn6 binding inhibition, FP confirmation. shares compounds with Tn6 DDE FP. FP displacement of TRITC-Tn6 peptide from DD(E); 0% = per-plate median of test wells. inhibition, % at 8.3 µM. actives 10% (n = 680). AID 720631;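 active means inhibition above the mean of compounds lying within the control limits plus 3 SD, cut at about 16% in these data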
ABHD4 confirm: ABHD4 (mouse) inhibition, FP confirmation; shares compounds with mABHD4 FP; purified mABHD4, FP-Rh probe fluorescence polarization; inhibition, % at 8.92 µM; actives 55% (n = 1,800);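 active means mean inhibition across replicates above the hit cutoff set in the primary screen, cut at about 30% in these data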
SIAE confirm: human SIAE inhibition, confirmation; shares compounds with SIAE primary; inhibition, % at 9.66 µM; SIAE FP-Rh activity-based probe, fluorescence polarization; AID 1117263; actives 13% (n = 2,300);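 active means mean inhibition of the replicates above the hit cutoff set in the primary screen, cut at about 17% in these data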;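 further: inhibitors lower polarization as more probe stays unbound to SIAE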
Of the large screens only hits and unclear results are named; the others gave an inactive call (follow-up assays come after a bar, where shown). Unless noted, no stated cut-off is given here; in the data, active means inhibition above about 19%; inactive means the rest.

COC(=O)[C@]12C[C@H](CC(=O)NCCC(C)C)C(=O)N(Cc3ccc4c(c3)OCO4)C1=C[C@H](COCc1ccccc1)O[C@@H]2C	none (no result: HTRA1 inh)
O=C(O)/C=C\C(=O)Nc1ccc(N2CCN(c3ccc(Cl)cc3)CC2)cc1	SIAE primary 28, TCR-CD3 inh 21, mABHD4 FP 33, HTRA1 inh 44 | HTRA1 conf inactive | BSA TAMRA ctr inactive | TCR-CD3 conf inactive | ABHD4 confirm inactive | SIAE confirm inactive
COc1cc(N(C(C)=O)c2ccc(O)cc2)c2ncccc2c1	none
CN(C(=O)c1ccc(S(=O)(=O)N2CCCC2)cc1)C1CCCCC1	none
COC(=O)[C@H]1[C@@H](O)[C@@]2(O)c3c(OC)cc(OC)cc3O[C@@]2(c2ccc(OC)cc2)[C@@H]1c1ccc(F)cc1	none (no result: HTRA1 inh)
C/C(=N\NC(=O)COc1cccc(C)c1)c1ccc2ccccc2c1O	TCR-CD3 inh 28, mABHD4 FP 49 | BSA TAMRA ctr inactive | TCR-CD3 conf inactive | ABHD4 confirm 46
COc1ccc(NS(=O)(=O)c2ccc(C)c(C(=O)NNC(=O)c3ccccc3O)c2)cc1	none
O=C(O)/C=C\C(=O)Nc1ccc(N2CCN(c3ccc(Cl)c(Cl)c3)CC2)cc1	SIAE primary 27, TCR-CD3 inh 30, mABHD4 FP 39, HTRA1 inh 57 | HTRA1 conf inactive | BSA TAMRA ctr inactive | TCR-CD3 conf inactive | ABHD4 confirm inactive | SIAE confirm inactive
CN(C1=C(N2CCCCC2)C(=O)c2ccccc2C1=O)c1ccccc1	SIAE primary 20, mABHD4 FP 38, HTRA1 inh 66 | HTRA1 conf 75 | ABHD4 confirm 69 | SIAE confirm inactive
O=C(c1ccc([N+](=O)[O-])cc1)N1CCSC1c1ccccc1 (stereo not drawn)	none
CCN1C(=O)/C(=C2\SC(=S)N(NC(=O)c3ccccc3O)C2=O)c2ccccc21	SIAE primary 19, TCR-CD3 inh 31, mABHD4 FP 31 | BSA TAMRA ctr inactive | TCR-CD3 conf inactive | ABHD4 confirm 73 | SIAE confirm 26
CC(C)CN=Cc1c(O)c([N+](=O)[O-])cc2oc3c(c12)CCCC3	SIAE primary 24, HTRA1 inh 44 | HTRA1 conf 43 | SIAE confirm inactive
Cc1cc(SCC(=O)N/N=C/c2ccc(O)c(O)c2)c(C)cc1Br	SIAE primary 21, HTRA1 inh 77 | HTRA1 conf 76 | SIAE confirm inactive
CN(C)c1ccc(N/C=C/C(=O)C(C)(C)C)cc1	SIAE primary 17, HTRA1 inh 59 | HTRA1 conf inactive | SIAE confirm inactive
O=C(COC(=O)CNC(=O)c1ccccc1F)Nc1ccc2[nH]c(=O)[nH]c2c1	none
CC(C)(C)c1ccc(S(=O)(=O)N2CCCC(C(=O)NCc3cccs3)C2)cc1 (stereo not drawn)	none (no result: TCR-CD3 inh, HTRA1 inh)
CCC(NC(=O)Nc1ccc(O)cc1)(C(F)(F)F)C(F)(F)F	TCR-CD3 inh 28, mABHD4 FP 62 | BSA TAMRA ctr inactive | TCR-CD3 conf inactive | ABHD4 confirm inactive
C/C(CC(=O)N1CCCC1)=N\NC(=O)c1cc2ccccc2cc1O	SIAE primary 17, mABHD4 FP 36, HTRA1 inh 48 | HTRA1 conf inactive | ABHD4 confirm inactive | SIAE confirm inactive
Clc1ccc(C2Nc3cccc4cccc(c34)N2)c(Cl)c1	SIAE primary 20, mABHD4 FP 30, HTRA1 inh 54 | HTRA1 conf inactive | ABHD4 confirm 32 | SIAE confirm inactive
C/C(=N\NC(=O)c1cc(O)ccc1O)c1cccc(NC(=O)c2ccc(Cl)cc2)c1	SIAE primary 26, TCR-CD3 inh 46, mABHD4 FP 57, HTRA1 inh 44 | HTRA1 conf inactive | BSA TAMRA ctr inactive | TCR-CD3 conf inactive | ABHD4 confirm 42 | SIAE confirm inactive
O=C(O)/C=C\C(=O)Nc1ccccc1C(=O)N1CCN(c2ccc(Cl)cc2)CC1	none
O=c1c(O)cccc2cc(O)c(O)c(O)c12	SIAE primary 24, TCR-CD3 inh 93, mABHD4 FP 55, HTRA1 inh 58 | HTRA1 conf 60 | BSA TAMRA ctr inactive | TCR-CD3 conf 81 | ABHD4 confirm 52 | SIAE confirm 18
Cc1cccc(NC(=S)N/N=C/c2cccc(O)c2)c1C	none
Cc1c(O)cc2n(c1=O)-c1ccccc1C2(C)C	none
Oc1ccc(NCc2ccccc2OCc2ccccc2)cc1	SIAE primary 39, TCR-CD3 inh 26, mABHD4 FP 81, HTRA1 inh 49 | HTRA1 conf inactive | BSA TAMRA ctr inactive | TCR-CD3 conf inactive | ABHD4 confirm inactive | SIAE confirm inactive
O=C(NNC(=O)c1ccncc1)Nc1ccc(Br)cc1	none

Bioassay records from PubChem.
